Drawing on ChEMBL document CHEMBL1140279, “Synthesis and antimalarial evaluation of new N1-(7-chloro-4-quinolyl)-1,4-bis(3-aminopropyl)piperazine derivatives” (Bioorg Med Chem Lett, 2005), this text covers CC50, IC50 and Ratio for nine compounds.

For test [1], the system named is MRC5. In words: Cytotoxic concentration of compound of compound […] MRC-5 cells (human diploid embryonic lung cell line). Format: functional. In outline:
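Cytotoxicity measured on MRC-5 human diploid embryonic lung cells with a colorimetric MTT assay, giving the CC50.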

The subject of test [2] is Plasmodium falciparum. In words: Antimalarial activity as growth inhibition of chloroquine-resistant Plasmodium falciparum FcB1. Format: functional, organism-based. Put shortly:
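Parasite growth inhibition assay on the chloroquine-resistant P. falciparum FcB1 strain. IC50 values are derived from triplicate experiments and reported with standard error.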

The subject of test [3] is MRC5. In words: Ratio of CC50/IC50 was determined. Type of test: functional, Homo sapiens. Put shortly: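 Selectivity index taken as the ratio of CC50 on MRC-5 human diploid embryonic lung cells (colorimetric MTT assay) to IC50 for growth inhibition of the chloroquine-resistant Plasmodium falciparum strain FcB1. The IC50s come from triplicate experiments and are reported with standard error.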

In test [1], `NCCCN(CCCN1CCN(CCCNc2ccnc3cc(Cl)ccc23)CC1)CC1CC1` displayed a CC50 greater than 32 µM. In test [2], inhibition was half-maximal at 0.152 µM (IC50). In addition, in test [3], the Ratio is listed as greater than 210.

With `NC(=O)CCC(=O)N(CCCN1CCN(CCCNc2ccnc3cc(Cl)ccc23)CC1)CC1CC1`, the CC50 in test [1] is greater than 32 µM. Moreover, the IC50 in test [2] is less than 1 µM.

For the compound `CC(C)(C)OC(=O)NCCCN(CCCN1CCN(CCCNc2ccnc3cc(Cl)ccc23)CC1)CC1CC1`, the half-maximal cytotoxic concentration (CC50) in test [1] turned out to be 4 µM. In test [2], the IC50 came out at 0.0126 µM. Further, the Ratio in test [3] was 317.

Consider `O=C(O)CCC(=O)N(CCCN1CCN(CCCNc2ccnc3cc(Cl)ccc23)CC1)CC1CC1`, for which the CC50 in test [1] was greater than 32 µM. Further, the Ratio in test [3] is greater than 23.

`CC(C)(C)OC(=O)NCCC(=O)N(CCCN1CCN(CCCNc2ccnc3cc(Cl)ccc23)CC1)CC1CC1` displayed a CC50 in test [1] of 4 µM. This compound registered an IC50 in test [2] of 0.0342 µM. Moreover, the Ratio in test [3] came out at 116.

In test [1], `O=C(CCCO)N(CCCN1CCN(CCCNc2ccnc3cc(Cl)ccc23)CC1)CC1CC1` yielded a CC50 of 21 µM. The same compound gave an IC50 in test [2] of 0.172 µM. In test [3], the Ratio was determined as 122.

With `O=C(C1CC1)N(CCCN1CCN(CCCNc2ccnc3cc(Cl)ccc23)CC1)CC1CC1`, the CC50 in test [1] came out at 13.5 µM. The IC50 in test [2] amounted to 0.0065 µM. For the same compound, the Ratio in test [3] turned out to be 2076.

Consider `NCCC(=O)N(CCCN1CCN(CCCNc2ccnc3cc(Cl)ccc23)CC1)CC1CC1`, for which, in test [1], the CC50 is greater than 32 µM. Besides, the Ratio in test [3] is given as greater than 80.

`N#CCCCCN(CCCN1CCN(CCCNc2ccnc3cc(Cl)ccc23)CC1)CC1CC1` registered a CC50 in test [1] of 4 µM. In test [2], this compound showed an IC50 of 0.0099 µM. Further, in test [3], the Ratio came out at 404.
